From ChEMBL document CHEMBL1157708, “Design, synthesis and primary activity assay of bi- or tri-peptide analogues with the scaffold l-arginine as amino-peptidase N/CD13 inhibitors” (Bioorg Med Chem, 2010)
pIC50: −log10 of the molar value. Where a SMILES comes first, the peptide text is derived from it. [ ]: non-standard residue; d: D form. The star is where a group is joined. Arg(NO2) = N=C(NCCC[C@H](N)C(=O)O)N[N+](=O)[O-]; Boc = CC(C)(C)OC(=O)*; Bz = O=C(c1ccccc1)*; NHOH = ON*

Tests used:
[1] = target: T1, Aminopeptidase N (Sus scrofa, UniProt P15145); experiment: Inhibition of APN from pig kidney microsomes by spectrophotometry; type: tissue-based
T1 sequence (P15145 whole entry): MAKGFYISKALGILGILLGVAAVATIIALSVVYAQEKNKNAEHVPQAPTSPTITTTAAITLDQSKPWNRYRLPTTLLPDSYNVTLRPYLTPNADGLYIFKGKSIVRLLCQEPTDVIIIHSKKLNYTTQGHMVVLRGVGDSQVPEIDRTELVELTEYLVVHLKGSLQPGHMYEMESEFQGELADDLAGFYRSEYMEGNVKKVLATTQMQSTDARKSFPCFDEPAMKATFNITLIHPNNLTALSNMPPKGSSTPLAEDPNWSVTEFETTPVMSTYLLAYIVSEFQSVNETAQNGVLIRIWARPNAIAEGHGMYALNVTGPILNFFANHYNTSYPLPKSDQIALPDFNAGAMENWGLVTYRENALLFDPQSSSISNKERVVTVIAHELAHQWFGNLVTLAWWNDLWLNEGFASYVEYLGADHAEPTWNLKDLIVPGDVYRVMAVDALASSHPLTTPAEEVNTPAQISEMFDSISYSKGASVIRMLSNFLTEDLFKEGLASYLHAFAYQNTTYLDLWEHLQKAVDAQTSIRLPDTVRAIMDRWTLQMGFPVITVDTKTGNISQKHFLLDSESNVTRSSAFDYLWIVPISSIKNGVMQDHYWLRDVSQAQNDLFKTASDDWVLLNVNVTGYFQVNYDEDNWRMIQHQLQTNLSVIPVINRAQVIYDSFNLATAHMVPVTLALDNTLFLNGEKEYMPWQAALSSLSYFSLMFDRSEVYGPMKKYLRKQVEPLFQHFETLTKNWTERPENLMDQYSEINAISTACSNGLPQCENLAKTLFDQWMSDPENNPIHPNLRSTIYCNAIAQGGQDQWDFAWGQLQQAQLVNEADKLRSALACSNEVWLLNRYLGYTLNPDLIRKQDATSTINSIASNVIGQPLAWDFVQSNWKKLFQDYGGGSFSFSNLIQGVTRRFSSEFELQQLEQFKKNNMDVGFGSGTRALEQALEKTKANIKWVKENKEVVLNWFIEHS

[2] = target: 72 kDa type IV collagenase (Homo sapiens, UniProt P08253); experiment: Inhibition of MMP2 by spectrophotometry
How it was run: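 Gelatinase A (MMP-2) with an in-house synthesized substrate and inhibitor, all in 50 mmol/L sodium borate pH 8.5, incubated 30 min at 37 °C. 0.03% TNBS then added and incubated a further 20 min. Absorbance read at 450 nm.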

Chain of 72 kDa type IV collagenase (P08253 whole entry): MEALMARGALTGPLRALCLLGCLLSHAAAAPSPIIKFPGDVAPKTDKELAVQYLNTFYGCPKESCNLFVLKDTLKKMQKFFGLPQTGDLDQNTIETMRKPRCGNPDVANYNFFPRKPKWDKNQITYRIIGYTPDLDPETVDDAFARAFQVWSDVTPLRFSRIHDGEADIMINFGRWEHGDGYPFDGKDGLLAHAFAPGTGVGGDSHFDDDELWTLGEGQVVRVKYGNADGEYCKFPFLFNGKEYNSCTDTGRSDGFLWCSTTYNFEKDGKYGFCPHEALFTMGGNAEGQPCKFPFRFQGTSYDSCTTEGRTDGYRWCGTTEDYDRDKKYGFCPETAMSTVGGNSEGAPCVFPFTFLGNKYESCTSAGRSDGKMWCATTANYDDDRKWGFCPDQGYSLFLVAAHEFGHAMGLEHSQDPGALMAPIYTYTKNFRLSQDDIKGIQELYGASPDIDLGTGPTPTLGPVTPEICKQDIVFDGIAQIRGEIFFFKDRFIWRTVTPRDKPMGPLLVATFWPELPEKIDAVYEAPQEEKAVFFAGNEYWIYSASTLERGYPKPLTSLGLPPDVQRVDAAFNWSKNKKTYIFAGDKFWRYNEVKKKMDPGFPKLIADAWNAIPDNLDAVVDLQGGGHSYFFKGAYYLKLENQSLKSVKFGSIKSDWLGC

With `N=C(NCCC[C@H](NC(=O)[C@@H]1CCCN1C(=O)[C@@H]1CCCN1)C(=O)NO)N[N+](=O)[O-]` (H-Pro-Pro-[Arg(NO2)]-{NHOH}) the pIC50 [1] was 4.19 and the pIC50 [2] was 2.06.
`CC(C)C[C@H](NC(=O)[C@@H](O)[C@H](N)Cc1ccccc1)C(=O)O` [UBENIMEX] gave a pIC50 [2] of 3.60.
`CC(C)[C@H](NC(=O)c1ccccc1I)C(=O)N[C@@H](CCCNC(N)=N[N+](=O)[O-])C(=O)NO` was tested, and the pIC50 [1] was 5.17 and the pIC50 [2] was 2.75.
`CC(C)[C@H](NC(=O)OC(C)(C)C)C(=O)N[C@@H](CCCNC(N)=N[N+](=O)[O-])C(=O)NO` (Boc-Val-[Arg(NO2)]-{NHOH}) gave a pIC50 [1] of 3.70 and a pIC50 [2] of 2.46.
`CSCCC[C@H](N)C(=O)N[C@@H](CCCNC(=N)N[N+](=O)[O-])C(=O)NO` showed a pIC50 [2] of 2.38.
Compound `NC(=N[N+](=O)[O-])NCCC[C@H](NC(=O)[C@H](Cc1ccccc1)NC(=O)[C@@H]1CCCN1)C(=O)NO` (H-Pro-Phe-[Arg(NO2)]-{NHOH}) has a pIC50 [1] of 3.44 and a pIC50 [2] of 2.09.
Work on `CSCC[C@H](NC(=O)OC(C)(C)C)C(=O)N[C@@H](CCCNC(=N)N[N+](=O)[O-])C(=O)NO` (Boc-Met-[Arg(NO2)]-{NHOH}) yielded a pIC50 [1] of 3.88 and a pIC50 [2] of 2.71.
`N=C(NCCC[C@H](NC(=O)[C@H](Cc1ccccc1)NC(=O)c1ccccc1)C(=O)NO)N[N+](=O)[O-]` (Bz-Phe-[Arg(NO2)]-{NHOH}) gave a pIC50 [1] of 5.38 and a pIC50 [2] of 2.78.
With `CC(C)C[C@H](NC(=O)OC(C)(C)C)C(=O)N[C@@H](CCCNC(N)=N[N+](=O)[O-])C(=O)NO` the pIC50 [1] was 3.48 and the pIC50 [2] was 2.25.
For `CC(C)C[C@H](NC(=O)OC(C)(C)C)C(=O)NCC(=O)N[C@@H](CCCNC(N)=N[N+](=O)[O-])C(=O)NO` (Boc-Leu-Gly-[Arg(NO2)]-{NHOH}), the pIC50 [1] was 4.60 and the pIC50 [2] was 2.53.
`CC(C)C[C@H](NC(=O)OC(C)(C)C)C(=O)N[C@@H](C)C(=O)N[C@@H](CCCNC(N)=N[N+](=O)[O-])C(=O)NO` (Boc-Leu-Ala-[Arg(NO2)]-{NHOH}) was tested, and the pIC50 [1] was 4.40 and the pIC50 [2] was 2.54.
`CC(C)(C)OC(=O)N1CCC[C@H]1C(=O)N[C@@H](Cc1ccc(O)cc1)C(=O)N[C@@H](CCCNC(=N)N[N+](=O)[O-])C(=O)NO` (Boc-Pro-Tyr-[Arg(NO2)]-{NHOH}) was tested, and the pIC50 [1] was 3.36 and the pIC50 [2] was 2.35.
`COc1ccc(C(=O)N[C@@H](C)C(=O)N[C@@H](CCCNC(N)=N[N+](=O)[O-])C(=O)NO)cc1` showed a pIC50 [1] of 4.79 and a pIC50 [2] of 2.05.
Work on `CC(C)C[C@H](N)C(=O)N[C@@H](C)C(=O)N[C@@H](CCCNC(N)=N[N+](=O)[O-])C(=O)NO` (H-Leu-Ala-[Arg(NO2)]-{NHOH}) yielded a pIC50 [2] of 2.77.
`CC(C)C[C@H](NC(=O)[C@H](Cc1ccccc1)NC(=O)OC(C)(C)C)C(=O)N[C@@H](CCCNC(=N)N[N+](=O)[O-])C(=O)NO` (Boc-Phe-Leu-[Arg(NO2)]-{NHOH}) gave a pIC50 [1] of 5.08 and a pIC50 [2] of 3.39.
`C[C@H](NC(=O)c1ccc(Cl)cc1Cl)C(=O)N[C@@H](CCCNC(N)=N[N+](=O)[O-])C(=O)NO` was tested, and the pIC50 [1] was 4.50 and the pIC50 [2] was 2.76.
Work on `CC(C)C[C@H](N)C(=O)N[C@@H](CCCNC(=N)N[N+](=O)[O-])C(=O)NO` yielded a pIC50 [2] of 2.27.
`CC(C)C[C@H](N)C(=O)NCC(=O)N[C@@H](CCCNC(N)=N[N+](=O)[O-])C(=O)NO` (H-Leu-Gly-[Arg(NO2)]-{NHOH}) showed a pIC50 [2] of 2.44.
Work on `CC(C)C[C@H](NC(=O)[C@@H](N)Cc1ccccc1)C(=O)N[C@@H](CCCNC(=N)N[N+](=O)[O-])C(=O)NO` (H-Phe-Leu-[Arg(NO2)]-{NHOH}) yielded a pIC50 [2] of 3.29.
`CC(C)C[C@H](NC(=O)c1ccccc1Cl)C(=O)N[C@@H](CCCNC(N)=N[N+](=O)[O-])C(=O)NO` was tested, and the pIC50 [1] was 5.32 and the pIC50 [2] was 3.20.
`CC(C)[C@H](N)C(=O)N[C@@H](CCCNC(N)=N[N+](=O)[O-])C(=O)NO` (H-Val-[Arg(NO2)]-{NHOH}) was tested, and the pIC50 [2] was 3.37.
Work on `N=C(NCCC[C@H](NC(=O)[C@H](Cc1ccccc1)NC(=O)c1ccc(Cl)cc1Cl)C(=O)NO)N[N+](=O)[O-]` yielded a pIC50 [1] of 5.37 and a pIC50 [2] of 2.09.
For `CC(C)[C@H](NC(=O)[C@@H](N)Cc1ccccc1)C(=O)N[C@@H](CCCNC(N)=N[N+](=O)[O-])C(=O)NO` (H-Phe-Val-[Arg(NO2)]-{NHOH}), the pIC50 [1] was 4.01 and the pIC50 [2] was 2.50.
In the case of `N=C(NCCC[C@H](NC(=O)[C@H](Cc1ccc(O)cc1)NC(=O)[C@@H]1CCCN1)C(=O)NO)N[N+](=O)[O-]` (H-Pro-Tyr-[Arg(NO2)]-{NHOH}), the pIC50 [1] was 3.61 and the pIC50 [2] was 2.12.
`CC(C)(C)OC(=O)N1CCC[C@H]1C(=O)N1CCC[C@H]1C(=O)N[C@@H](CCCNC(=N)N[N+](=O)[O-])C(=O)NO` (Boc-Pro-Pro-[Arg(NO2)]-{NHOH}) was tested, and the pIC50 [1] was 4.38 and the pIC50 [2] was 2.08.
Compound `CC(C)(C)OC(=O)N1CCC[C@H]1C(=O)N[C@@H](Cc1ccccc1)C(=O)N[C@@H](CCCNC(=N)N[N+](=O)[O-])C(=O)NO` (Boc-Pro-Phe-[Arg(NO2)]-{NHOH}) has a pIC50 [1] of 2.87 and a pIC50 [2] of 2.10.
In the case of `CC(C)[C@H](NC(=O)[C@H](Cc1ccccc1)NC(=O)OC(C)(C)C)C(=O)N[C@@H](CCCNC(=N)N[N+](=O)[O-])C(=O)NO` (Boc-Phe-Val-[Arg(NO2)]-{NHOH}), the pIC50 [1] was 4.48 and the pIC50 [2] was 3.35.
Compound `CC(C)C[C@H](NC(=O)c1ccc(Cl)cc1Cl)C(=O)N[C@@H](CCCNC(N)=N[N+](=O)[O-])C(=O)NO` has a pIC50 [1] of 5.14 and a pIC50 [2] of 2.81.
